# Measurements: ChEMBL document CHEMBL4118175, “Anti-allergic inflammatory components from Sanguisorba officinalis L” (Bioorg Med Chem Lett, 2018)
# The source made the active and inactive calls. The calls are words filed in the database; no cut-off is given here.
# Columns and labels:
# [1] = target: Transcription factor p65 (Mus musculus) (UniProt Q04207); assay: Inhibition of NFkappaB nuclear translocation in LPS-stimulated mouse RAW264.7 cells at 20 uM pretreated for 2 hrs followed by LPS-induction by DAPI-staining based immunofluorescence microscopic method; assay type: cell-based
# Summary of the method: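 Cells in eight-well glass chambers preincubated 2 h with samples (20 µM) or Bay 11-7082 before LPS 1 µg/mL; immunostaining with polyclonal anti-p65 and Alexa Fluor 488 secondary to view nuclear translocation.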
# RBL-2H3 [2] = assay: Cytotoxicity against rat RBL2H3 cells at 5 and 20 uM after 24 hrs by MTS assay; assay type: cell-based; conditions: rbl-2h3, 24 h
# Summary of the method: (§1)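 RBL-2H3 (seeded overnight) or RAW264.7 cells exposed to 5 and 20 µM samples for 24 h; viability by MTS; three independent experiments, mean ± SEM.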
# RAW264.7 [3] = assay: Anti-inflammatory activity in mouse RAW264.7 cells assessed as inhibition of LPS-induced nitric oxide production preincubated for 2 hrs followed by LPS addition measured after 24 hrs by Griess method; assay type: functional, cell-based
# Summary of the method: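 Following 2 h sample pretreatment, LPS added for 24 h; supernatant NO read with Griess reagent; triplicate, mean ± SEM.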
# RBL-2H3 [4] = assay: Anti-inflammatory activity in IgE sensitized and DNP-BSA-stimulated rat RBL2H3 cells assessed as reduction of IL4 secretion preincubated for 2 hrs followed by DNP-BSA stimulation for 18 hrs by ELISA; assay type: functional, cell-based
# Summary of the method: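 IgE-sensitized cells (overnight, 37 °C) pretreated with compounds 2 h, then challenged with 1 µg/mL DNP-BSA for 18 h; IL-4 in supernatant quantified by ELISA kit. Cells seeded in 48-well plates overnight; triplicate, mean ± SEM.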
# RAW264.7 [5] = assay: Anti-inflammatory activity in mouse RAW264.7 cells assessed as reduction in LPS-stimulated COX2 protein expression at 20 uM preincubated for 2 hrs followed by LPS addition measured after 18 hrs by Western blot analysis; assay type: functional, cell-based
# Summary of the method: (§2)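 Pretreatment 2 h with samples (20 µM) then LPS 200 ng/mL for 18 h; COX-2 and iNOS protein by Western blot.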
# [6] = target: Transcription factor p65 (Homo sapiens) (UniProt Q04206); assay: Inhibition of PMA-induced NFkappaB P65 activation (unknown origin) expressed in human HEK293T cells transfected with pNF-kappaB-SEAP preincubated for 2 hrs followed by PMA stimulation measured after overnight incubation by NFkappaB reporter gene assay; assay type: cell-based
# Summary of the method: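 293T cells carrying pNFκB-SEAP reporter plasmid, pretreated with samples then PMA-stimulated; NF-κB transcription read as SEAP; triplicate, mean ± SEM.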
# RAW264.7 [7] = assay: Cytotoxicity against mouse RAW264.7 cells at 5 and 20 uM after 24 hrs by MTS assay; assay type: cell-based; conditions: raw264.7, 24 h; summary of the method: as §1
# RBL-2H3 [8] = assay: Anti-inflammatory activity in PMA/A23187-stimulated rat RBL2H3 cells assessed as reduction of IL4 secretion preincubated for 2 hrs followed by PMA/A23187 stimulation for 18 hrs by ELISA; assay type: functional, cell-based
# Summary of the method: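 Cells plated overnight, pretreated 2 h, then stimulated with 30 ng/mL PMA plus 350 ng/mL A23187 for 18 h; supernatant IL-4 by ELISA kit; triplicate, mean ± SEM.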
# RBL-2H3 [9] = assay: Anti-inflammatory activity in PMA/A23187-stimulated rat RBL2H3 cells assessed as reduction of beta-hexosaminidase secretion preincubated for 1 hr followed by PMA/A23187 stimulation for 1 hr using 4-nitrophenyl-N-acetyl-beta-D-glucosaminide substrate; assay type: functional, cell-based
# Summary of the method: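 After overnight plating, cells pretreated 1 h then stimulated with 30 ng/mL PMA plus 350 ng/mL A23187 for 1 h; supernatants collected for β-hexosaminidase detection; triplicate, mean ± SEM.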
# RAW264.7 [10] = assay: Anti-inflammatory activity in mouse RAW264.7 cells assessed as inhibition of LPS-induced TNF-alpha production at 20 uM preincubated for 2 hrs followed by LPS addition measured after 24 hrs by ELISA; assay type: functional, cell-based
# Summary of the method: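 Cells pretreated 2 h with compounds (20 µM) before LPS (500 ng/mL) for 24 h; supernatant TNF-α by ELISA kit; triplicate, mean ± SEM.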
# RAW264.7 [11] = assay: Anti-inflammatory activity in mouse RAW264.7 cells assessed as reduction in LPS-stimulated iNOS protein expression at 20 uM preincubated for 2 hrs followed by LPS addition measured after 18 hrs by Western blot analysis; assay type: functional, cell-based; summary of the method: as §2
# Transcription factor p65 (Homo sapiens), sequence (Q04206 whole entry): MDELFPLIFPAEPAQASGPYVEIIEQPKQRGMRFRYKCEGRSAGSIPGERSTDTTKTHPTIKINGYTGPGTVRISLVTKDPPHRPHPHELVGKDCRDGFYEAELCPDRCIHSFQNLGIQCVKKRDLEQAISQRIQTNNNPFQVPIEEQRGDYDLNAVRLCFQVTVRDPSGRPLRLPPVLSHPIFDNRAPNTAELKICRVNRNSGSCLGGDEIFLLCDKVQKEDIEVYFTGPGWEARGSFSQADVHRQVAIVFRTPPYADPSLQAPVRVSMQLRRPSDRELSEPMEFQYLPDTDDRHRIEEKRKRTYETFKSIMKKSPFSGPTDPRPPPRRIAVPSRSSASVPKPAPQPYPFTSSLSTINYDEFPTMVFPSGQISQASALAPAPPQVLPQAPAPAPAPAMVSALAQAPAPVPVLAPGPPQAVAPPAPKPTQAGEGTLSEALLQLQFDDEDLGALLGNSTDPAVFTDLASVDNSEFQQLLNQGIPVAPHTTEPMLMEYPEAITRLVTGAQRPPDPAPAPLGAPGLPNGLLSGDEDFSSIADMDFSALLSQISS
# Transcription factor p65 (Mus musculus), sequence (Q04207 whole entry): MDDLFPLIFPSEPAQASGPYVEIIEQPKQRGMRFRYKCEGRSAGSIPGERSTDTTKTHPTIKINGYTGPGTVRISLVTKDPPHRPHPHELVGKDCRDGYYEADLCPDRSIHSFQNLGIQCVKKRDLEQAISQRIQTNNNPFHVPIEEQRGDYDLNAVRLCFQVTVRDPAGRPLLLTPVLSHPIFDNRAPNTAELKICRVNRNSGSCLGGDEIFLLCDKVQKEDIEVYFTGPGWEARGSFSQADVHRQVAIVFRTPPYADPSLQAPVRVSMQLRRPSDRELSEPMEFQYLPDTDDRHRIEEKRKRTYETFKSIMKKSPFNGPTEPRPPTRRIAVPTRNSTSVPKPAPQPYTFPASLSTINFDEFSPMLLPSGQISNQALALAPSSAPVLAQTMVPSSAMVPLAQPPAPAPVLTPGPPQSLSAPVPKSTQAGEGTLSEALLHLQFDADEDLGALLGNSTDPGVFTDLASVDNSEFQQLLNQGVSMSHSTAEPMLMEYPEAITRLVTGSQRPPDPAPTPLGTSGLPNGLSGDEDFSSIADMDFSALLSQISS
NFkappaB nuclear translocation inhibition (qualitative call) [1],inhibition [6],SMILES,Activity (RBL-2H3 [2]),Activity (RAW264.7 [3]),Activity (RBL-2H3 [4]),Activity (RAW264.7 [5]),Activity (RAW264.7 [7]),Activity (RBL-2H3 [8]),Activity (RBL-2H3 [9]),Activity (RAW264.7 [10]),Activity (RAW264.7 [11])
Active,Dose-dependent effect,CC(CCCC(C)(C)O)CCO[C@@H]1O[C@H](CO[C@@H]2O[C@@H](CO)[C@H](O)[C@H]2O)[C@@H](O)[C@H](O)[C@H]1O (stereo not given in full),Non-Toxic,Active,Dose-dependent effect,Active,Non-Toxic,Dose-dependent effect,Active,Active,Active
Active,Dose-dependent effect,CC1=C2C3=CC[C@@H]4[C@@]5(C)CC[C@H](O[C@@H]6OC[C@H](O)[C@H](O)[C@H]6O)C(C)(C)[C@@H]5CC[C@@]4(C)[C@]3(C)CC[C@@]2(C(=O)O[C@@H]2O[C@H](CO)[C@@H](O)[C@H](O)[C@H]2O)CC[C@H]1C,Non-Toxic,Active,Dose-dependent effect,Active,Non-Toxic,Dose-dependent effect,Active,Active,Active
Active,Dose-dependent effect,C[C@@H]1CC[C@]2(C(=O)O)CC[C@]3(C)C(=CC[C@@H]4[C@@]5(C)CC[C@H](O[C@@H]6OC[C@H](O)[C@H](O)[C@H]6O)C(C)(C)[C@@H]5CC[C@]43C)[C@@H]2[C@]1(C)O,Non-Toxic,Active,Dose-dependent effect,–,Non-Toxic,Dose-dependent effect,Active,Active,–
Active,–,Cc1ccc(S(=O)(=O)/C=C/C#N)cc1,–,–,–,–,–,–,–,–,–

# Second part, the molecule before the results:
SMILES,NFkappaB nuclear translocation inhibition (qualitative call) [1],inhibition [6],Activity (RBL-2H3 [2]),Activity (RAW264.7 [3]),Activity (RBL-2H3 [4]),Activity (RAW264.7 [5]),Activity (RAW264.7 [7]),Activity (RBL-2H3 [8]),Activity (RBL-2H3 [9]),Activity (RAW264.7 [10]),Activity (RAW264.7 [11])
C=CCc1ccc(O[C@@H]2O[C@H](CO[C@@H]3OC[C@@H](O)[C@H](O)[C@H]3O)[C@@H](O)[C@H](O)[C@H]2O)cc1,–,–,Non-Toxic,Active,Dose-dependent effect,Active,Non-Toxic,Dose-dependent effect,Active,Active,Active
Cc1ccc(-c2cc(C(F)(F)F)nn2-c2ccc(S(N)(=O)=O)cc2)cc1,–,–,–,–,–,Active,–,–,–,–,–
COc1cc2c(=O)oc3c(OC)c(OC)cc4c(=O)oc(c1O)c2c34,–,–,Toxic,–,–,–,Toxic,–,–,–,–
C[C@@H]1CC[C@]2(C(=O)O[C@@H]3O[C@H](CO)[C@@H](O)[C@H](O)[C@H]3O)CC[C@]3(C)C(=CC[C@@H]4[C@@]5(C)C[C@@H](O)[C@@H](O)C(C)(C)[C@@H]5CC[C@]43C)[C@@H]2[C@]1(C)O,–,–,Non-Toxic,–,Dose-dependent effect,–,Non-Toxic,Dose-dependent effect,Active,Active,–
